Most compounds without a hit are left out; they make up all but 2.5% or so of the library.
SENP1 FRET inh – inhibitors of human SENP1 SUMO protease catalytic domain | Q9P0U3 | actives 0.21% (n = 360,000) | recombinant SENP1 catalytic domain, CyPet-SUMO1-YPet FRET cleavage | inhibition, % at 10 µM | AID 624204;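 active means inhibition at least 30% at 10 µM, raw YFP signal under a set limit, fluorescence ratio 0.5 to 1.5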;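 further: 0% = enzyme with DMSO and 100% = no enzyme wells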
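Compound: 10 µM single point, 0.5% DMSO; Test system: hSENP1 catalytic domain, recombinant; Timing: 50 min reaction at room temperature; Technique: FRET, CFP and YFP emission; Control set: no-enzyme wells low, DMSO-plus-enzyme wells high control.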
SENP7 inh – inhibitors of human SENP7 protease; recombinant SENP7, Z-RLRGG-aminoluciferin luminescence, 40 min; inhibition, % at 5 µM; actives 1.5% (n = 330,000); AID 434973;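 active means inhibition above about 50% at the single test dose, limit read from the data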;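 further: plate controls were DMSO with enzyme for no effect and no enzyme buffer wells for full effect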
Target sequence (Q9BQF6 706-1050 limits assumed): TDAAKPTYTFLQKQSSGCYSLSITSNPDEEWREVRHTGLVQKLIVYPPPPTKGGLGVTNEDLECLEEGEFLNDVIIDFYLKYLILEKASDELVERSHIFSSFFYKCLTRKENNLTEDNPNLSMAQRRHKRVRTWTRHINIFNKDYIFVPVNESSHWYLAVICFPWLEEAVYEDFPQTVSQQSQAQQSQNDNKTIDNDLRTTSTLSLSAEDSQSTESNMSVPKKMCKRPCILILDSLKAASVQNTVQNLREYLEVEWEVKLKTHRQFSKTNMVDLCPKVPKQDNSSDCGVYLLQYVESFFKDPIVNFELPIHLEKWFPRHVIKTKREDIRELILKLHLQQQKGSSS
SENP6 block – blocks the human protease SENP6 | Q9GZR1 | Recombinant SENP6 catalytic domain, aminoluciferin luminescence | inhibition, % at 10 µM | actives 1.8% (n = 330,000);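 active means inhibition above about 50% at the single tested dose, limit read from the data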;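 further: plate controls were DMSO wells with enzyme for no effect and DMSO wells lacking enzyme for full effect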
SENP8 block-1 – inhibitors of human SENP8 protease; Q96LD8; purified SENP8, Z-RLRGG-aminoluciferin cleavage, luminescence; inhibition, % at 10 µM; actives 1.2% (n = 330,000); AID 2540; in the data active means inhibition above about 50%
Target sequence (Q96LD8 whole entry, looked up): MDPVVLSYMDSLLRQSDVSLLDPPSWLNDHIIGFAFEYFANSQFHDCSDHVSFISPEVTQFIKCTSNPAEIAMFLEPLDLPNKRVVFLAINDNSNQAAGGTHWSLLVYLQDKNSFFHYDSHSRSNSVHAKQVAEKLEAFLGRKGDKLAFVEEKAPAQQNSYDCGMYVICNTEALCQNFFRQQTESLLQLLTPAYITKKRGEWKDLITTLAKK
SENP8 block-2 – blocks human SENP8 cleavage of Nedd8 substrate | recombinant SENP8, Nedd8 substrate fluorescence | inhibition, % at 20 µM | Q96LD8 | actives 0.64% (n = 360,000) | AID 602440; in the data active means inhibition mostly above about 40%, no sharp cut-off; inactive means mostly below about 27%
* hit, by the source's call; i = inactive; / = no result shown.

SMILES | SENP1 FRET inh | SENP7 inh | SENP6 block | SENP8 block-1 | SENP8 block-2
Cc1csc(NC(=O)C2CC(=O)N(c3ccc(C)c(C)c3)C2)n1 (stereo not given) | 1.2 | 10.0 | -2.3 | 1.0 | 12.3
CCC1CCCCN1CC(=O)c1c(C)[nH]c2cc(C)ccc12 (stereo not given) | -8.6 | -1.3 | -1.4 | -5.2 | 13.6
CCn1ncc(CN2CCC(Oc3cc(C(=O)NC4CC4)ccc3OC)CC2)c1C | -1.1 | -2.0 | 0.7 | 10.7 | 9.6
Cc1cccc(-c2noc(CSc3ccccc3)n2)c1 | -0.3 | 12.3 | 24.8 | -11.9 | 7.9
CN1C(=O)C(N=Nc2ccccc2C(=O)O)N(C)C1=S (stereo not given) | 55.5* | 21.7 | 88.8* | 86.4* | 13.4
O=C1CC(c2ccco2)CC(O)=C1C=Nc1cc(Cl)ccc1O (stereo not given) | 37.0* | 2.5 | -24.5 | -3.0 | -279.7
COc1cccc(C(c2c(C)[nH]n(-c3ccccc3)c2=O)c2c(C)[nH]n(-c3ccccc3)c2=O)c1OC | 1.6 | 39.4 | 15.2 | 5.7 | 73.4*
NC(COCc1ccccc1)c1csc(Nc2ccc(C(=O)c3ccccc3)cc2)n1 (stereo not given) | -4.7 | / | / | / | -421.4
Nc1nc(-c2ccccc2)cs1 | 2.7 | -13.3 | -0.5 | -14.6 | 13.5
CSc1ccccc1C(=O)Nc1cc(C)cc(C)c1 | 0.7 | 3.2 | 18.6 | -5.1 | 27.6
CCN1CCN(C2=C(NS(=O)(=O)c3ccccc3)C(=O)c3ccccc3C2=O)CC1 | -0.7 | 43.2 | 38.4 | 24.2 | 57.9*
Cc1cccc(Nc2nnc(-c3ccc(C(=O)N4C[C@H]5C[C@H](C4)c4cccc(=O)n4C5)cc3)c3ccccc23)c1 | 2.2 | 0.6 | -7.7 | -6.0 | -121.2
CC(=O)Oc1ccc2c(=O)c(-c3ccccc3)coc2c1 | -1.2 | 58.8* | 20.9 | 22.0 | -192.6
COc1cc(SC)ccc1C(=O)OCC(=O)N1CCN(C(C)=O)CC1 | 1.4 | 4.5 | 2.8 | 13.0 | 18.4
C=C1c2cccc(O)c2C(O)=C2C(=O)[C@]3(O)C(O)=C(C(N)=O)C(=O)[C@@H](N(C)C)[C@@H]3[C@@H](O)[C@H]12 | 31.4* | 1.4 | -2.8 | -0.2 | 35.7
Cc1ccc(C(=O)NN2C(=O)/C(=C/c3cn(C)c4ccccc34)SC2=S)cc1 | -25.6 | / | / | / | 42.1*
O=c1[nH]c(-c2ccccc2)c(-c2ccccc2)o1 | 1.0 | -3.5 | 10.1 | -5.5 | -176.8
Cc1[nH]n(-c2cccc([N+](=O)[O-])c2)c(=O)c1-c1ccccc1 | 0.7 | 3.3 | -5.0 | -5.9 | 16.0
C/C(=N\OC(=O)c1c(-c2c(F)cccc2Cl)noc1C)c1nccs1 | 1.9 | -9.8 | 0.2 | 1.1 | 16.3
COc1cc(SC)ccc1C(=O)Nc1ccncc1 | 3.3 | -0.6 | -14.1 | 3.6 | -9.3
C/C(=N/NC(=O)c1ccc(Br)o1)c1cccs1 | -0.6 | 29.8 | 29.4 | 10.2 | -4.4
CN1/C(=C\C(=O)c2cccnc2)Sc2ccccc21 | -120.0 | 8.2 | 13.5 | 0.8 | -238.6
Cc1ccc(Cn2nnnc2CN2CCC(NC(=O)C(C)(C)C)CC2)cc1 | 2.1 | 5.3 | -2.7 | -1.2 | 4.5
CCOC(=O)C1=C(C)Nc2ccccc2N/C1=N\S(=O)(=O)c1cc(C(=O)O)ccc1Cl | 2.5 | 7.5 | 3.1 | -4.6 | -10.7
c1ccc(-c2ccc(-c3ccccn3)nn2)nc1 | / | 89.1* | 83.3* | 70.5* | /
SMILES | SENP1 FRET inh | SENP7 inh | SENP6 block | SENP8 block-1 | SENP8 block-2
Cc1ccc(NC2=CC(=O)CC(C)(C)C2)cc1Cl | -91.8 | 3.0 | 7.0 | -1.0 | -151.2
O=C1/C(=C/c2ccc(O)c(O)c2)SC(=S)N1Nc1ccccc1 | 35.7* | / | / | / | 28.2
O=C(c1ccccc1)n1ccc(-c2cnc(-c3ccccc3)s2)n1 | 4.0 | 90.1* | 56.6* | 67.5* | i
O=[N+]([O-])c1ccc(/C=N/n2c(CO)nc3ccccc32)s1 | 58.1 | 28.3 | 27.2 | 5.0 | 53.0*
Cc1c(NC(=O)C(C)OC(=O)c2sc3ccccc3c2Cl)c(=O)n(-c2ccccc2)n1C (stereo not given) | 1.7 | -2.0 | -24.8 | -0.1 | 8.6
CCOc1ccc(N2CC(C(=O)NC3=NCCS3)CC2=O)cc1 (stereo not given) | 0.2 | 3.8 | -39.7 | -1.8 | 7.7
Cc1ccc(-c2cn3nc(C)c(C)nc3n2)cc1 | -19.3 | 7.8 | 16.1 | 52.6* | -291.5
O/C(=C\c1nc2ccccc2nc1/C=C(\O)c1ccccc1)c1ccccc1 | -26.6 | 1.1 | 9.1 | 2.7 | -412.3
CCOc1cc(N2CCOCC2)c(OCC)cc1NC(=O)CSc1cccc[n+]1[O-] | -0.6 | -12.1 | -6.9 | -12.0 | 46.7*
O=C(O)c1ccc(-c2nc3ccccc3[nH]2)cc1 | -0.1 | 73.0* | 75.1* | 62.5* | -447.8
CCOc1cc(N2CCOCC2)c(OCC)cc1NC(C)C(=O)N1CCN(CC)CC1 (stereo not given) | -1.3 | / | / | / | 57.8*
Fc1ccc(N/N=C/c2ccncc2)c(F)c1 | 2.9 | 30.5 | 58.5* | 44.3 | 1.4
CN1C(=O)/C(=C/c2cccc([N+](=O)[O-])c2)C(=O)N1c1ccccc1 | 0.1 | 7.0 | -6.5 | -0.6 | 44.8*
CCOC(=O)N1CCN(C2=C(NS(=O)(=O)c3ccccc3)C(=O)c3ccccc3C2=O)CC1 | 1.8 | 19.2 | 32.0 | 13.9 | 54.2*
COc1ccc(-c2cn(Cc3ccc4ccccc4c3)nn2)cc1 | 2.2 | -13.6 | -8.5 | -18.0 | 22.8
CCCCCCCCCCCC1=C(O)C(=O)C=C(O)C1=O | 4.5 | / | / | / | 45.9*
COc1cc([N+](=O)[O-])cc(/C=N/NC(=O)C(O)(c2ccccc2)c2ccccc2)c1O | -7.5 | -4.9 | -7.6 | -0.6 | 50.2*
Cc1ccc(-c2nc(-c3ccccn3)no2)cc1Cl | 2.0 | 99.2* | 95.1* | 96.4* | -15.6
C=CCNc1nc(-c2ccc3c(c2)OCCO3)cs1 | -2.7 | 65.9* | 90.2* | 82.3* | 10.4
O=c1c(C=NCCN2CCNCC2)c(-c2ccccc2)[nH]n1-c1ccc([N+](=O)[O-])cc1 | / | 83.9* | 92.8* | 90.3* | /
CCOc1ccc(Nc2nc(N)c3ccccc3n2)cc1 | 0.7 | 101.1* | 95.7* | 96.2* | -12.7
C=C[C@]1(C)C=C2CCC3[C@](C)(CCC[C@@]3(C)C(=O)O)C2CC1 (stereo not given in full) | 2.7 | 7.6 | 5.7 | 5.7 | 59.9*
Cc1ccc(NC(=O)Nc2ccccc2C(N)=O)cc1 | -0.8 | 95.8* | 95.1* | 88.6* | -41.4
O=C(CSc1nnc2ccccn12)Nc1cccc(-c2nc3ccccc3s2)c1 | -4.9 | 62.8* | 14.8 | -2.2 | -126.7
O=C(O/N=C/c1ccc2c(c1)OCO2)c1ccccc1Cl | / | 79.9* | 85.8* | 84.2* | /
